Laboratory results published in ChEMBL document CHEMBL3745677, “Discovery of 6-(4-{[5-Cyclopropyl-3-(2,6-dichlorophenyl)isoxazol-4-yl]methoxy}piperidin-1-yl)-1-methyl-1H-indole-3-carboxylic Acid: A Novel FXR Agonist for the Treatment of Dyslipidemia” (J Med Chem, 2015).

How the values were obtained:
[1] = Volume of distribution at steady state in beagle dog at 1 mg/kg, iv by LC-MS/MS analysis; assay type: ADME, organism-based, Canis lupus familiaris; settings: in vivo, read-out: Vdss
How it was run: (§1)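 Intravenous dose given in 5% Solutol / 5% EtOH in saline (1 mg/kg rat and dog, 0.91 mpk monkey). Plasma samples collected and analyzed by LC-MS/MS; parameters reported as mean ± SD, N=2-3.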

[2] = Fraction unbound in rat plasma; assay type: ADME, cell-free
Mus musculus [3] = assay: Antidyslipidemic activity in western-diet fed mouse expressing LDL-receptor (-/-) assessed as decrease in low density lipoprotein level at 1 mg/kg qd for a week administered via gavage by FPLC analysis; assay type: functional; settings: po
How it was run: (§2)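 LDLR null male mice, six per group, were dosed by gavage once daily for one week (vehicle 5% Solutol, 5% EtOH, 1% wt/v CMC; 5 mL/kg). Serum was collected by cardiac puncture on day 7 under CO2 anaesthesia. Pooled serum from each treatment group was fractionated by FPLC to quantify VLDL and LDL.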

Mus musculus [4] = assay: Antidyslipidemic activity in western-diet fed mouse expressing LDL-receptor (-/-) assessed as decrease in low density lipoprotein level at 3 mg/kg qd for a week administered via gavage by FPLC analysis; assay type: functional; settings: po; how it was run: as §2
[5] = Initial plasma concentration in beagle dog at 1 mg/kg, iv by LC-MS/MS analysis; assay type: ADME, organism-based, Canis lupus familiaris; how it was run: as §1
Mus musculus [6] = assay: Antidyslipidemic activity in western-diet fed mouse expressing LDL-receptor (-/-) assessed as decrease in low density lipoprotein level at 10 mg/kg qd for a week administered via gavage by FPLC analysis; assay type: functional; settings: po; how it was run: as §2
Mus musculus [7] = assay: Antidyslipidemic activity in western-diet fed mouse expressing LDL-receptor (-/-) assessed as decrease in very-low density lipoprotein level at 3 mg/kg qd for a week administered via gavage by FPLC analysis; assay type: functional; settings: po; how it was run: as §2
[8] = Terminal half life in beagle dog at 1 mg/kg, iv by LC-MS/MS analysis; assay type: ADME, organism-based, Canis lupus familiaris; settings: in vivo, read-out: beta t1/2 (converted); how it was run: as §1
[9] = Tmax in beagle dog at 3 mg/kg, po by LC-MS/MS analysis; assay type: ADME, organism-based, Canis lupus familiaris; settings: in vivo
How it was run: (§3)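 Oral/nasogastric dosing at 3 mpk in 1.0% CMC/0.25% PS80/0.05% antifoam in purified water. Plasma samples collected and analyzed by LC-MS/MS; parameters reported as mean ± SD, N=2-3.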

Mus musculus [10] = assay: Antidyslipidemic activity in western-diet fed mouse expressing LDL-receptor (-/-) assessed as decrease in triglyceride level administered once daily for a week via gavage […]; assay type: functional; settings: po
How it was run: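 Male LDLR null mice, six per group, were gavaged once daily for one week with compound (in situ sodium salt) or vehicle (5% Solutol, 5% EtOH, 1% wt/v CMC) at 5 mL/kg. On day 7 they were bled by cardiac puncture under CO2 anaesthesia. Serum cholesterol and triglycerides were measured enzymatically on a clinical chemistry analyser (mean ± SD, n=6). ED50 was obtained by nonlinear regression.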

Rattus norvegicus [11] = assay: Antidyslipidemic activity in ZDF rat assessed as VLDL level at 30 mg/kg for 9 days by FPLC analysis (reference value: 35 mg/dL); assay type: functional, Zucker
[12] = Terminal half life in beagle dog at 3 mg/kg, po by LC-MS/MS analysis; assay type: ADME, organism-based, Canis lupus familiaris; settings: in vivo, read-out: beta t1/2 (converted); how it was run: as §3
[13] = Terminal half life in Sprague-Dawley rat at 1 mg/kg, iv by LC-MS/MS analysis; assay type: ADME, organism-based; settings: in vivo, read-out: beta t1/2 (converted); how it was run: as §1
[14] = AUC (0 to 24 hrs) in cynomolgus monkey at 0.91 mg/kg, iv by LC-MS/MS analysis; assay type: ADME, organism-based, Macaca fascicularis; design: dose 0.91 mg/kg, time < 24 hr, route intravenous; settings: in vivo
How it was run: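 Sprague Dawley rats, Beagle dogs and Cynomolgus monkeys were dosed IV at 1 mg/kg (rat, dog) or 0.91 mpk (monkey) in 5% Solutol/5% EtOH in saline. Oral/nasogastric dosing was 3 mpk in 1.0% CMC/0.25% PS80/0.05% antifoam in purified water. Samples were processed to plasma and analysed by LC-MS/MS; values are mean ± SD, N=2-3.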

Rattus norvegicus [15] = assay: Antidyslipidemic activity in ZDF rat assessed as LDL/IgHDL level at 3 mg/kg for 9 days by FPLC analysis (reference value: 17.8 mg/dL); assay type: functional, Zucker
[16] = Tmax in cynomolgus monkey at 3 mg/kg, po by LC-MS/MS analysis; assay type: ADME, organism-based, Macaca fascicularis; settings: in vivo; how it was run: as §3
Rattus norvegicus [17] = assay: Antidyslipidemic activity in ZDF rat assessed as HDL level at 3 mg/kg for 9 days by FPLC analysis (reference value: 48.3 mg/dL); assay type: functional, Zucker
Glucocorticoid receptor = molecular target: T1, Glucocorticoid receptor (Homo sapiens, UniProt P04150); assay: Agonist activity at glucocorticoid receptor (unknown origin) expressed in HEK293 cells assessed as transcriptional activation; assay type: cell-based
T1 sequence (P04150 whole entry): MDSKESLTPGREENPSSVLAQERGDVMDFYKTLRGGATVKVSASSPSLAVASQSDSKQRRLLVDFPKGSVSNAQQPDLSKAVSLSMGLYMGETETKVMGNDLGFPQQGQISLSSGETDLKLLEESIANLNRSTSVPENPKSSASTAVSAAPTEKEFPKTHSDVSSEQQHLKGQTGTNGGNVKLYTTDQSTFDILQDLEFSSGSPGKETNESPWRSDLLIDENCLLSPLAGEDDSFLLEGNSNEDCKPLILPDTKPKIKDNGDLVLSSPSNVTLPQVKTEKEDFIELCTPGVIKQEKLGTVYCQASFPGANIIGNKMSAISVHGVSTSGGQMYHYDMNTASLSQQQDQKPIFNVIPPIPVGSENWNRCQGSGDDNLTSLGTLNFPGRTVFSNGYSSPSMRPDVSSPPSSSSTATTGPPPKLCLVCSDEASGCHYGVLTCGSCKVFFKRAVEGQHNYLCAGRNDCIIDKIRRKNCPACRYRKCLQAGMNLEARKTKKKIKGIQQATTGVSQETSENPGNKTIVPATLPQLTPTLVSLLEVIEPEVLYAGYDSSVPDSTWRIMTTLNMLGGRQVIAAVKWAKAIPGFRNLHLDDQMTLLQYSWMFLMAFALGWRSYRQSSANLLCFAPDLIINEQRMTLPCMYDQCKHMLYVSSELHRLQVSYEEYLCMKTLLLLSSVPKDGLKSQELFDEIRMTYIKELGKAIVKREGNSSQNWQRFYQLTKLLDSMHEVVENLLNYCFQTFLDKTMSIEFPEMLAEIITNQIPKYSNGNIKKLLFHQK

Vd [1]: 2.48 L/kg
fraction unbound [2]: 0.02
C0 [5]: 1180 ng/mL
half-life [8]: 10 h
Tmax [9]: 0.75 h
half-life [12]: 7 h
half-life [13]: 2 h
AUC(0-t) at 24 h [14]: 2300 ng·h/mL
Tmax [16]: 3.33 h
EC50 (Glucocorticoid receptor): > 10 µM
Structure (SMILES): Cn1cc(C(=O)O)c2ccc(N3CCC(OCc4c(-c5c(Cl)cccc5Cl)noc4C4CC4)CC3)cc21 [TERN-101]
inhibition in vivo at 1 mg/kg (Mus musculus [3]): 1%
inhibition in vivo at 3 mg/kg (Mus musculus [4]): 15%
inhibition in vivo at 10 mg/kg (Mus musculus [6]): 50%
inhibition in vivo at 3 mg/kg (Mus musculus [7]): 78%
ED50 (Mus musculus [10]): 3.4 mg/kg
Activity (Rattus norvegicus [11]): 13.2 mg/dL
Activity (Rattus norvegicus [15]): 10.8 mg/dL
Activity (Rattus norvegicus [17]): 62.5 mg/dL
